Measured values: ChEMBL document CHEMBL1136094, “Novel, potent and selective cyclin D1/CDK4 inhibitors: indolo[6,7-a]pyrrolo[3,4-c]carbazoles” (Bioorg Med Chem Lett, 2003)

How the values were obtained:
[1] = target: Mitogen-activated protein kinase 12 (Homo sapiens) (UniProt P53778); experiment: Inhibition of Stress activated protein kinase 3 at 100 nM; design: scale not given: the % may be the effect or the level left
Method in brief: (§1)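 Panel of 39 kinases, each tested at 100 and 500 nM inhibitor. […] Activity is expressed as % of control and is the mean of duplicate assays.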

[2] = target: Inhibitor of nuclear factor kappa-B kinase subunit beta (Homo sapiens) (UniProt O14920); experiment: Inhibition of I-kappa-B-kinase beta at 500 nM; design: scale not given: the % may be the effect or the level left
Chain of Inhibitor of nuclear factor kappa-B kinase subunit beta (Homo sapiens) (O14920 whole entry): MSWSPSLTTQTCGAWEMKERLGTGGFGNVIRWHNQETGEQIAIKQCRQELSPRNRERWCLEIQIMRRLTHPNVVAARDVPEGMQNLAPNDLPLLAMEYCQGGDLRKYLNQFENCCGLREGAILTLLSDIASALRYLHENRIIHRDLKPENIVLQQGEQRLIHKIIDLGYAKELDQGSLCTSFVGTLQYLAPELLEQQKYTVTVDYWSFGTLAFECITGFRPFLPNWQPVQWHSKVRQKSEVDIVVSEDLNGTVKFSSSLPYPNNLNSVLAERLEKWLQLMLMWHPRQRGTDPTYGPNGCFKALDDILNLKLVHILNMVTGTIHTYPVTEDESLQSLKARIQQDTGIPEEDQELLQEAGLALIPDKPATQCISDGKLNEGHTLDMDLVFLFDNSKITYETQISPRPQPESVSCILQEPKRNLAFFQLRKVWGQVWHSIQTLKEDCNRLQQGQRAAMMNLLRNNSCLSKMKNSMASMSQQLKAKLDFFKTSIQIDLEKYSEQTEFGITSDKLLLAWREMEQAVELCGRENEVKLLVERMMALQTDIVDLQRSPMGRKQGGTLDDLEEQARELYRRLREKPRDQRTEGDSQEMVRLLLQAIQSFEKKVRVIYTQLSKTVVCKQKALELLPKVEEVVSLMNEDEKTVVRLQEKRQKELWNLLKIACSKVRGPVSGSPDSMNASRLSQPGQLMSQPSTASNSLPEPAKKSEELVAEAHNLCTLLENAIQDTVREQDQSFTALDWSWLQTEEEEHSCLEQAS
Method in brief: (§2)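 Panel profiling of isolated kinases with inhibitor at 100 nM and 500 nM. […] Remaining kinase activity is expressed as % of control and is the mean of duplicate assays.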

[3] = target: Protein kinase C beta type (Homo sapiens) (UniProt P05771); experiment: Inhibition of Protein kinase C beta 2 at 100 nM; design: scale not given: the % may be the effect or the level left; method in brief: as §2
Chain of Protein kinase C beta type (Homo sapiens) (P05771 2-671 limits assumed): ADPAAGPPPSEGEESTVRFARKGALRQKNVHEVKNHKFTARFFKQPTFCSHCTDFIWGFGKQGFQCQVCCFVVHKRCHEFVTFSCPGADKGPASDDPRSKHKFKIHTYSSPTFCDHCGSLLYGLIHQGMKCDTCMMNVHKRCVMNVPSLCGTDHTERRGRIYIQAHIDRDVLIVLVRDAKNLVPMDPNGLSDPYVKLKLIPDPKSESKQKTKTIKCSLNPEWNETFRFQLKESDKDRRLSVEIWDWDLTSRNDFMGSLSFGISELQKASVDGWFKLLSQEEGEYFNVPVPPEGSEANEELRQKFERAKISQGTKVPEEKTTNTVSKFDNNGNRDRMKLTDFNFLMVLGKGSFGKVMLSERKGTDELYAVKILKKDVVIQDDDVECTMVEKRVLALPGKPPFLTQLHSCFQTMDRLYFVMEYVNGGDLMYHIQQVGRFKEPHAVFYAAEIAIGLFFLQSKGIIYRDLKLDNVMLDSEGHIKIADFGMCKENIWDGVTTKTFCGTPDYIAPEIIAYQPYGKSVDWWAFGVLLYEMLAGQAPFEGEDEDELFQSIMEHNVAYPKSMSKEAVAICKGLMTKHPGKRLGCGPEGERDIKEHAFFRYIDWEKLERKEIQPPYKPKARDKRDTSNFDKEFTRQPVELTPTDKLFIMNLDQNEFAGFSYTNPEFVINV

[4] = target: MAP kinase-activated protein kinase 2 (Homo sapiens) (UniProt P49137); experiment: Inhibition of mitogen-activated protein kinase-activated protein kinase 2 at 100 nM; design: scale not given: the % may be the effect or the level left; method in brief: as §1
[5] = target: Tyrosine-protein kinase Fyn (Homo sapiens) (UniProt P06241); experiment: Inhibition of Fyn protein kinase at 100 nM; design: scale not given: the % may be the effect or the level left; method in brief: as §2
Chain of Tyrosine-protein kinase Fyn (Homo sapiens) (P06241 2-537 limits assumed): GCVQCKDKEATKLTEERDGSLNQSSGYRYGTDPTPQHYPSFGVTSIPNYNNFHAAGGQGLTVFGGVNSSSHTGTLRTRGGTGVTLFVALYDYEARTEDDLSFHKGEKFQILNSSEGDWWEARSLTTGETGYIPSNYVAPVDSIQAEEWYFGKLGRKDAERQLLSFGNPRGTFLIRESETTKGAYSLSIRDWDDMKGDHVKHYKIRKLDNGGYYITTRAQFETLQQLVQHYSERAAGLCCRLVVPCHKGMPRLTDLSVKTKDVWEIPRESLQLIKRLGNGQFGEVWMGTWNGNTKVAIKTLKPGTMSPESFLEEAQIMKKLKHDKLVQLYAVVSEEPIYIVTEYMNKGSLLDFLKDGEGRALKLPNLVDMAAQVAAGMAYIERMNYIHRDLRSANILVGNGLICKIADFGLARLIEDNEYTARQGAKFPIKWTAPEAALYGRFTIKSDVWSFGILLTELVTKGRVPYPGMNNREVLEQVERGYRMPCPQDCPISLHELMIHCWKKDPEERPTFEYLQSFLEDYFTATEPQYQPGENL

[6] = target: Ribosomal protein S6 kinase alpha-5 (Homo sapiens) (UniProt O75582); experiment: Inhibition of MSK-1 kinase at 500 nM; design: scale not given: the % may be the effect or the level left; method in brief: as §2
Chain of Ribosomal protein S6 kinase alpha-5 (Homo sapiens) (O75582 whole entry, looked up): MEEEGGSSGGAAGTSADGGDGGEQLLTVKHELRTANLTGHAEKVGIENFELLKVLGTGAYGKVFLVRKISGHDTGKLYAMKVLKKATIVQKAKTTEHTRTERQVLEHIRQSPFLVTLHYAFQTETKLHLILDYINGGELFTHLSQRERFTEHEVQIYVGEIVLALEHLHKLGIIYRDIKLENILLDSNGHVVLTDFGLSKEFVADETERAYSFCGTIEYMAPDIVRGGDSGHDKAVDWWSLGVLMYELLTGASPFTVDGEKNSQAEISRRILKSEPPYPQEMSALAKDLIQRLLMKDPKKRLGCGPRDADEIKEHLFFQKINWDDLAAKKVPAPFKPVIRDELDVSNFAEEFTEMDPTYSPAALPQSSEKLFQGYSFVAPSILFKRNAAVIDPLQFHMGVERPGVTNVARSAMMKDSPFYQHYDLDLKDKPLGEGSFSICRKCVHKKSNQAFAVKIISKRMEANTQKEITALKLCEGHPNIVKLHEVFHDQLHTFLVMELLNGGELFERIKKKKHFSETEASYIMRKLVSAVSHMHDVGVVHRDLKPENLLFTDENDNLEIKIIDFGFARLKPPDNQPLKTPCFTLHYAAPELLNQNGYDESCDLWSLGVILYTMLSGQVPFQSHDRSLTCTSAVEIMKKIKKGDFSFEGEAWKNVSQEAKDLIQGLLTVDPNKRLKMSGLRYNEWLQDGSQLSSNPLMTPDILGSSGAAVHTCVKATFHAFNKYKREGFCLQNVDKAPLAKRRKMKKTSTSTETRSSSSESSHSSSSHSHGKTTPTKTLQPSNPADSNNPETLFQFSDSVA

[7] = target: Cyclin-dependent kinase 5/CDK5 activator 1 (Homo sapiens) (UniProt Q00535+Q15078); experiment: Inhibition of Cyclin-dependent kinase 5-p35nck5a at 500 nM; assay type: protein-complex assay; design: scale not given: the % may be the effect or the level left; method in brief: as §2
[8] = target: Tyrosine-protein kinase Lyn (Homo sapiens) (UniProt P07948); experiment: Inhibition of Protein tyrosine kinase Lyn at 500 nM; design: scale not given: the % may be the effect or the level left; method in brief: as §1
[9] = target: Cyclin-dependent kinase 4/cyclin D1 (Homo sapiens, UniProt P11802); experiment: Inhibitory activity against Cyclin D1-cyclin-dependent kinase 4 in enzymatic assay by measuring phosphorylation of Rb21; assay type: protein-complex assay
[10] = target: Serine/threonine-protein kinase Chk1 (Homo sapiens) (UniProt O14757); experiment: Inhibition of Serine/threonine-protein kinase Chk1 at 100 nM; design: scale not given: the % may be the effect or the level left; method in brief: as §1
[11] = target: Tyrosine-protein kinase ZAP-70 (Homo sapiens) (UniProt P43403); experiment: Inhibition of Zeta-chain (TCR) associated protein kinase 70 kDa (ZAP70) at 100 nM; design: scale not given: the % may be the effect or the level left; method in brief: as §1
[12] = Inhibition of AMP-activated Protein Kinase at 500 nM; design: scale not given: the % may be the effect or the level left; method in brief: as §2
[13] = target: Dual specificity mitogen-activated protein kinase kinase 6 (Homo sapiens) (UniProt P52564); experiment: Inhibition of mitogen-activated protein kinase kinase 6 at 100 nM; design: scale not given: the % may be the effect or the level left; method in brief: as §1
Chain of Dual specificity mitogen-activated protein kinase kinase 6 (Homo sapiens) (P52564 whole entry): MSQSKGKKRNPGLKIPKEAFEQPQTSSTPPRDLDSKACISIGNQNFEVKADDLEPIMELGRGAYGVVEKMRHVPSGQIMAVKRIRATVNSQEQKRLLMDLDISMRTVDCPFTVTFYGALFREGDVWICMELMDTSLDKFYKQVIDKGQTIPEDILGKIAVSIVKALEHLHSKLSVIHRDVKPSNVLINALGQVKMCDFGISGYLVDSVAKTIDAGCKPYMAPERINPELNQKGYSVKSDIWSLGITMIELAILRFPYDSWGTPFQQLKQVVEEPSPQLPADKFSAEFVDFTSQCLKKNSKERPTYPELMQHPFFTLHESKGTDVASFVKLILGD

[14] = target: RAF proto-oncogene serine/threonine-protein kinase (Homo sapiens) (UniProt P04049); experiment: Inhibition of RAF proto-oncogene serine/threonine-protein kinase at 500 nM; design: scale not given: the % may be the effect or the level left; method in brief: as §1
[15] = target: Mitogen-activated protein kinase 10 (Homo sapiens) (UniProt P53779); experiment: Inhibition of c-Jun N-terminal kinase 3 at 100 nM; design: scale not given: the % may be the effect or the level left; method in brief: as §1
Chain of Mitogen-activated protein kinase 10 (Homo sapiens) (P53779 whole entry): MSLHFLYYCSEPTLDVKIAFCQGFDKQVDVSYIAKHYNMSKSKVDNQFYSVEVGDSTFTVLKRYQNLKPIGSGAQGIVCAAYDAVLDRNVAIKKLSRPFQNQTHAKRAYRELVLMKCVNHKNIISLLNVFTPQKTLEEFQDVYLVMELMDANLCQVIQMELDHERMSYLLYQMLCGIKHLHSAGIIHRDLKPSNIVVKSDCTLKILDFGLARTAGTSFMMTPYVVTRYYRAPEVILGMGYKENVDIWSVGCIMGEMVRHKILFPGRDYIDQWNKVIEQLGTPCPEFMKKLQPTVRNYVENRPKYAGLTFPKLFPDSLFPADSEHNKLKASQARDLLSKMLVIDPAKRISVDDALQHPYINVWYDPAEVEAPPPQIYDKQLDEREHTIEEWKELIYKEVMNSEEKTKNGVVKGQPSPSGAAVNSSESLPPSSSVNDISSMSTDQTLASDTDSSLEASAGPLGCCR

[16] = target: Proto-oncogene tyrosine-protein kinase Src (Homo sapiens) (UniProt P12931); experiment: Inhibition of c-Src protein tyrosine kinase at 500 nM; design: scale not given: the % may be the effect or the level left; method in brief: as §1
[17] = target: Calcium/calmodulin-dependent protein kinase type IV (Homo sapiens) (UniProt Q16566); experiment: Inhibition of Calcium/calmodulin-dependent protein kinase type IV at 500 nM; design: scale not given: the % may be the effect or the level left; method in brief: as §2
[18] = target: Casein kinase II (Homo sapiens) (UniProt P67870+P68400+P19784); experiment: Inhibition of CK2 kinase at 100 nM; assay type: protein-complex assay; design: scale not given: the % may be the effect or the level left; method in brief: as §2
[19] = target: Serine/threonine-protein kinase Sgk1 (Homo sapiens) (UniProt O00141); experiment: Inhibition of Serum/glucocorticoid regulated kinase at 500 nM; design: scale not given: the % may be the effect or the level left; method in brief: as §1
Chain of Serine/threonine-protein kinase Sgk1 (Homo sapiens) (O00141 whole entry): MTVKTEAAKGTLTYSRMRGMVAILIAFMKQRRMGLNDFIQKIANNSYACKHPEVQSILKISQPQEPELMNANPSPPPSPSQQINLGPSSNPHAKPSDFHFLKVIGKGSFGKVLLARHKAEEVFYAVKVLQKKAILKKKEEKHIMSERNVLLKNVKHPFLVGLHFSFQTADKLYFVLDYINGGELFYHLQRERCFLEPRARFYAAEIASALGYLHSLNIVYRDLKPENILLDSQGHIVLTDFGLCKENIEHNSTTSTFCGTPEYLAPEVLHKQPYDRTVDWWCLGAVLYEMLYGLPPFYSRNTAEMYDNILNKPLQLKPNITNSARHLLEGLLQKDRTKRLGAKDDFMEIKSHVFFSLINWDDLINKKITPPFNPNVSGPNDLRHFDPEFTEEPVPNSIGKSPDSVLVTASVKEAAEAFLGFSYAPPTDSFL

[20] = target: Rho-associated protein kinase 2 (Homo sapiens) (UniProt O75116); experiment: Inhibition of Protein kinase ROCK2 at 500 nM; design: scale not given: the % may be the effect or the level left; method in brief: as §1
[21] = target: Inhibitor of nuclear factor kappa-B kinase subunit beta (Homo sapiens) (UniProt O14920); experiment: Inhibition of I-kappa-B-kinase beta at 100 nM; design: scale not given: the % may be the effect or the level left; method in brief: as §2
[22] = target: Dual specificity mitogen-activated protein kinase kinase 1 (Homo sapiens) (UniProt Q02750); experiment: Inhibition of Mitogen activated protein kinase kinase kinase 1 at 500 nM; design: scale not given: the % may be the effect or the level left
Chain of Dual specificity mitogen-activated protein kinase kinase 1 (Homo sapiens) (Q02750 whole entry): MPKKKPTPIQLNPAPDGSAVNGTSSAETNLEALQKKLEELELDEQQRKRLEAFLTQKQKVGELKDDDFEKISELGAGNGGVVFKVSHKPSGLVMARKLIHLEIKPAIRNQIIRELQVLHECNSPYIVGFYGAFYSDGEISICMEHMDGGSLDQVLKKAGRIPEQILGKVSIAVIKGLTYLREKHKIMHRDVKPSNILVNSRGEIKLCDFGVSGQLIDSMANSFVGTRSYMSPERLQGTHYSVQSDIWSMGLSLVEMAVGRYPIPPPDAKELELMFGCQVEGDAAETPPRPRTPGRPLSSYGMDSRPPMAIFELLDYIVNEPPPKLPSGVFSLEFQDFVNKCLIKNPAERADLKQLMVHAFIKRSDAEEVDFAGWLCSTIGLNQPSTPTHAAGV

[23] = target: Mitogen-activated protein kinase 10 (Homo sapiens) (UniProt P53779); experiment: Inhibition of c-Jun N-terminal kinase 3 at 500 nM; design: scale not given: the % may be the effect or the level left; method in brief: as §1
[24] = target: Protein kinase C beta type (Homo sapiens) (UniProt P05771); experiment: Inhibition of Protein kinase C beta 2 at 500 nM; design: scale not given: the % may be the effect or the level left; method in brief: as §2
[25] = target: Dual specificity mitogen-activated protein kinase kinase 6 (Homo sapiens) (UniProt P52564); experiment: Inhibition of mitogen-activated protein kinase kinase 6 at 500 nM; design: scale not given: the % may be the effect or the level left; method in brief: as §1
[26] = target: Protein kinase C gamma type (Homo sapiens) (UniProt P05129); experiment: Inhibition of Protein kinase C gamma at 500 nM; design: scale not given: the % may be the effect or the level left; method in brief: as §1
[27] = target: Glycogen synthase kinase-3 beta (Homo sapiens, UniProt P49841); experiment: Inhibition of Glycogen synthase kinase-3 beta
[28] = target: Serine/threonine-protein kinase N2 (Homo sapiens) (UniProt Q16513); experiment: Inhibition of PRK2 at 100 nM; design: scale not given: the % may be the effect or the level left; method in brief: as §2
[29] = target: MAP kinase-activated protein kinase 5 (Homo sapiens) (UniProt Q8IW41); experiment: Inhibition of Protein kinase PRAK at 500 nM; design: scale not given: the % may be the effect or the level left; method in brief: as §1
Chain of MAP kinase-activated protein kinase 5 (Homo sapiens) (Q8IW41 whole entry): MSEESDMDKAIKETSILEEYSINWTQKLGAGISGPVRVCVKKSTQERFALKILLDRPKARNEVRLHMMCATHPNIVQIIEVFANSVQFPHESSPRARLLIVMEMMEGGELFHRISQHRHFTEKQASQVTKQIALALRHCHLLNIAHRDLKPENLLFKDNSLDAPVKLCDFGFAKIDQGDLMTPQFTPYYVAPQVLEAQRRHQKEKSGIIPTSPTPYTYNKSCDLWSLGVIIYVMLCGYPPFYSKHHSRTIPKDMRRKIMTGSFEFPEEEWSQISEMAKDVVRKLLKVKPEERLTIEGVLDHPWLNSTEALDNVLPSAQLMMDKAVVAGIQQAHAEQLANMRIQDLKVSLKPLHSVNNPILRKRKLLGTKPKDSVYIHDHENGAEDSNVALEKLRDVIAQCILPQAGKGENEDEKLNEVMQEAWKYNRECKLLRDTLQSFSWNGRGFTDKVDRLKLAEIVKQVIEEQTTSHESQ

[30] = target: Tyrosine-protein kinase Fyn (Homo sapiens) (UniProt P06241); experiment: Inhibition of Fyn protein kinase at 500 nM; design: scale not given: the % may be the effect or the level left; method in brief: as §2
[31] = target: Dual specificity mitogen-activated protein kinase kinase 1 (Homo sapiens) (UniProt Q02750); experiment: Inhibition of Mitogen activated protein kinase kinase kinase 1 at 100 nM; design: scale not given: the % may be the effect or the level left
[32] = target: T1, Casein kinase I (Homo sapiens) (UniProt Q9HCP0+P78368+P48730+P49674+P48729); experiment: Inhibition of CK1 kinase at 500 nM; assay type: protein assay; design: scale not given: the % may be the effect or the level left; method in brief: as §2
[33] = target: T1, Casein kinase I (Homo sapiens); experiment: Inhibition of CK1 kinase at 100 nM; assay type: protein assay; design: scale not given: the % may be the effect or the level left; method in brief: as §2
[34] = target: Cyclin-dependent kinase 2/cyclin E (Homo sapiens, UniProt P24941); experiment: Inhibitory activity against Cyclin E-cyclin-dependent kinase 2 in enzymatic assay by measuring phosphorylation of RbING; assay type: protein-complex assay
[35] = target: Protein kinase C gamma type (Homo sapiens) (UniProt P05129); experiment: Inhibition of Protein kinase C gamma at 100 nM; design: scale not given: the % may be the effect or the level left; method in brief: as §2
[36] = target: Cyclin-dependent kinase 2/cyclin A (Homo sapiens) (UniProt P24941+P20248+P78396); experiment: Inhibition of Cyclin A-cyclin-dependent kinase 2 at 500 nM; assay type: protein-complex assay; design: scale not given: the % may be the effect or the level left; method in brief: as §2
[37] = target: Tyrosine-protein kinase Lck (Homo sapiens) (UniProt P06239); experiment: Inhibition of p56 Lck tyrosine kinase at 100 nM; design: scale not given: the % may be the effect or the level left; method in brief: as §1
[38] = target: Serine/threonine-protein kinase N2 (Homo sapiens) (UniProt Q16513); experiment: Inhibition of PRK2 at 500 nM; design: scale not given: the % may be the effect or the level left; method in brief: as §2
[39] = target: Protein kinase C theta type (Homo sapiens) (UniProt Q04759); experiment: Inhibition of Protein kinase C theta at 100 nM; design: scale not given: the % may be the effect or the level left; method in brief: as §1
[40] = target: Tyrosine-protein kinase SYK (Homo sapiens) (UniProt P43405); experiment: Inhibition of Syk protein tyrosine kinase at 100 nM; design: scale not given: the % may be the effect or the level left; method in brief: as §1
[41] = target: Mitogen-activated protein kinase 14 (Homo sapiens, UniProt Q16539); experiment: Inhibition of Mitogen-activated protein kinase p38 alpha
[42] = target: Serine/threonine-protein kinase Sgk1 (Homo sapiens) (UniProt O00141); experiment: Inhibition of Serum/glucocorticoid regulated kinase at 100 nM; design: scale not given: the % may be the effect or the level left; method in brief: as §1
[43] = target: Dual specificity mitogen-activated protein kinase kinase 7 (Homo sapiens) (UniProt O14733); experiment: Inhibition of MKK7-beta kinase at 100 nM; design: scale not given: the % may be the effect or the level left; method in brief: as §2
[44] = target: Ribosomal protein S6 kinase alpha-5 (Homo sapiens) (UniProt O75582); experiment: Inhibition of MSK-1 kinase at 100 nM; design: scale not given: the % may be the effect or the level left; method in brief: as §2
TGF-beta receptor type-2 = TGF-beta receptor type-2 (Homo sapiens, UniProt P37173); experiment: Inhibition of TGF-beta type II receptor
[45] = target: MAP kinase-activated protein kinase 5 (Homo sapiens) (UniProt Q8IW41); experiment: Inhibition of Protein kinase PRAK at 100 nM; design: scale not given: the % may be the effect or the level left; method in brief: as §1

Control [1]: 107%
Control [2]: 106%
Control [3]: 96%
Control [4]: 94%
Control [5]: 92%
Control [6]: 90%
Control [7]: 62%
Control [8]: 18%
IC50 [9]: 0.019 µM
Control [10]: 86%
Control [11]: 134%
Control [12]: 95%
Control [13]: 100%
Control [14]: 107%
Control [15]: 105%
Control [16]: 91%
Control [17]: 102%
Control [18]: 99%
Control [19]: 84%
Control [20]: 62%
Control [21]: 120%
Control [22]: 87%
Control [23]: 97%
Control [24]: 59%
Control [25]: 98%
Control [26]: 84%
IC50 [27]: > 20 µM
Control [28]: 97%
Control [29]: 50%
Control [30]: 74%
Control [31]: 95%
Control [32]: 89%
Control [33]: 98%
IC50 [34]: 1.03 µM
Control [35]: 105%
Control [36]: 42%
Control [37]: 98%
Control [38]: 88%
Control [39]: 82%
Control [40]: 94%
IC50 [41]: 20.2 µM
Control [42]: 94%
Control [43]: 86%
Control [44]: 92%
IC50 (TGF-beta receptor type-2): > 20 µM
Control [45]: 86%
Structure (SMILES): Cn1ccc2ccc3c4[nH]c5c(CCCN[C@H]6CC[C@H](O)CC6)cccc5c4c4c(c3c21)C(=O)NC4=O
